How the values were obtained:
[1] = Cytotoxicity against mock-infected human MT4 cells after 96 hrs by MTT assay; format: cell-based
Method in brief: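 Exponentially growing MT-4 cells were seeded at 1 × 10^5 cells/mL in RPMI-1640 with 10% FBS and held at 37 °C, 5% CO2 with serial compound dilutions. Viability was read by MTT after 96 h. CC50 from linear regression against untreated controls.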

[2] = test system: Human immunodeficiency virus 1; experiment: Antiviral activity against HIV1 infected in human MT4 cells assessed as inhibition of virus-induced cytopathogenicity after 4 days by MTT assay; format: functional, organism-based; conditions: Human immunodeficiency virus 1, MT4, 96 h
Method in brief: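 MT-4 cells (1 × 10^4/well in RPMI) were infected acutely with HIV-1 IIIB, 100 CCID50 (m.o.i. 0.01), with serial dilutions from 100 µM, 1:5. After 4 days at 37 °C, protection from virus-induced cytopathogenicity was read by MTT. EC50 came from linear regression against untreated controls.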

[3] = Cytotoxicity against mock-infected MDBK cells after 48 to 96 hrs by MTT assay; format: cell-based, Bos taurus; conditions: cattle
Method in brief: (§1)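 Mock-infected MDBK (6 × 10^5 cells/mL; MEM-E, 10% horse serum, 1 mM pyruvate) or BHK (1 × 10^6 cells/mL; MEM-E, 10% FBS) cells were incubated at 37 °C, 5% CO2 with serial dilutions from 100 µM, 1:5. Viability by MTT after 48–96 h. CC50 from linear regression against untreated controls.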

[4] = test system: Bovine viral diarrhea virus 1; experiment: Antiviral activity against Bovine viral diarrhea virus infected in MDBK cells assessed as inhibition of virus-induced cytopathogenicity after 3 to 4 days by MTT assay; format: functional, organism-based; conditions: Bovine viral diarrhea virus isolates and strains
[5] = Cytotoxicity against mock-infected BHK21 cells after 48 to 96 hrs by MTT assay; format: functional; conditions: Mesocricetus auratus, BHK-21; method in brief: as §1
[6] = test system: Yellow fever virus; experiment: Antiviral activity against Yellow fever virus infected in BHK21 cells assessed as inhibition of virus-induced cytopathogenicity after 3 to 4 days by MTT assay; format: functional, organism-based; conditions: BHK-21
[7] = test system: Reovirus sp.; experiment: Antiviral activity against Reovirus type-1 infected in BHK21 cells assessed as inhibition of virus-induced cytopathogenicity after 3 to 4 days by MTT assay; format: functional, organism-based; conditions: BHK-21
[8] = Cytotoxicity against mock-infected african green monkey Vero 76 cells after 48 to 96 hrs by MTT assay; format: cell-based; conditions: chlorocebus sabaeus, mock-infected Vero 76 cells
[9] = test system: Poliovirus 1; experiment: Antiviral activity against Poliovirus type 1 Sabin strain infected in african green monkey Vero 76 cells assessed as reduction in plaque number after 2 days by plaque reduction assay; format: functional, organism-based; conditions: Enterovirus C, 48 h
[10] = test system: Vesicular stomatitis virus; experiment: Antiviral activity against Vesicular stomatitis virus infected in african green monkey Vero 76 cells assessed as reduction in plaque number after 2 days by plaque reduction assay; format: functional, organism-based; conditions: 48 h
[11] = test system: Human alphaherpesvirus 1; experiment: Antiviral activity against HSV1 infected in african green monkey Vero 76 cells assessed as reduction in plaque number after 3 days by plaque reduction assay; format: functional, organism-based; conditions: Human alphaherpesvirus 1, Vero, 72 h
[12] = test system: Coxsackievirus B5; experiment: Antiviral activity against Coxsackievirus B5 infected in african green monkey Vero 76 cells assessed as reduction in plaque number after 3 days by plaque reduction assay; format: functional, organism-based; conditions: Enterovirus B, 72 h
[13] = test system: Respiratory syncytial virus; experiment: Antiviral activity against Respiratory syncytial virus infected in african green monkey Vero 76 cells assessed as reduction in plaque number after 5 days by plaque reduction assay; format: functional, organism-based; conditions: human respiratory syncytial virus, 120 h
[14] = test system: Vaccinia virus; experiment: Antiviral activity against Vaccinia Virus infected in african green monkey Vero 76 cells assessed as reduction in plaque number after 3 days by plaque reduction assay; format: functional, organism-based; conditions: Orthopoxvirus vaccinia, 72 h

| Compound | CC50 at 96 h [1] [µM] | EC50 [2] [µM] | CC50 [3] [µM] | EC50 [4] [µM] | CC50 [5] [µM] | EC50 [6] [µM] | EC50 [7] [µM] | CC50 [8] [µM] | EC50 [9] [µM] | EC50 [10] [µM] | EC50 [11] [µM] | EC50 [12] [µM] | EC50 [13] [µM] | EC50 [14] [µM] |
| --- | --- | --- | --- | --- | --- | --- | --- | --- | --- | --- | --- | --- | --- | --- |
| CC1(c2nc3cc(Cl)c(Cl)cc3[nH]2)CCC(CO)C(C)(C)O1 (configuration not stated) | 33 | > 100 | > 100 | 46 | > 100 | > 100 | > 100 | > 100 | 12 | > 100 | 60 | – | – | – |
| ClC1(Cl)C2CCOC21n1cnc2ccccc21 (configuration not stated) | 33 | > 100 | – | – | – | – | – | – | – | – | – | – | – | – |
| c1ccc2[nH]c(C3CCCCO3)nc2c1 (configuration not stated) | > 100 | > 100 | > 100 | > 100 | > 100 | > 100 | > 100 | > 100 | > 100 | > 100 | > 100 | – | – | – |
| c1ccc2c(c1)ncn2C1CCCCO1 (configuration not stated) | > 100 | > 100 | > 100 | > 100 | > 100 | > 100 | – | – | – | – | – | – | – | – |
| Clc1cc2ncn(C3CCCO3)c2cc1Cl (configuration not stated) | > 100 | > 100 | > 100 | > 100 | > 100 | > 100 | > 100 | – | – | – | – | – | – | – |
| CC1(c2nc3ccccc3[nH]2)CCC(C(N)=O)C(C)(C)O1 (configuration not stated) | > 100 | > 100 | > 100 | > 100 | > 100 | > 100 | > 100 | > 100 | > 100 | > 100 | > 100 | – | – | – |
| CC1(c2nc3ccccc3[nH]2)CCC(C#N)C(C)(C)O1 (configuration not stated) | > 100 | > 100 | > 100 | > 100 | > 100 | > 100 | > 100 | > 100 | > 100 | > 100 | > 100 | – | – | – |
| Clc1cc2nc(C3CCCO3)[nH]c2cc1Cl (configuration not stated) | – | – | > 100 | > 100 | > 100 | > 100 | – | – | – | – | – | – | – | – |
| Clc1cc2nc(C3CCCCO3)[nH]c2cc1Cl (configuration not stated) | 6 | > 100 | > 100 | > 100 | > 100 | > 100 | > 100 | > 100 | 60 | > 100 | > 100 | – | – | – |
| O=C1c2ccccc2-n2c(nc3cccnc32)CN1C[C@@H]1CCCN2CCCC[C@H]12 | 31 | > 100 | 91 | 17 | 37 | > 100 | – | > 90 | > 100 | > 100 | – | > 100 | > 100 | > 100 |
| CCN(CC)CCCn1c(-c2ccc(OC)cc2)nc2cc(C(F)(F)F)ccc21 | > 100 | > 100 | > 100 | > 100 | 76 | > 100 | > 100 | > 100 | > 100 | > 100 | > 100 | > 100 | > 100 | > 100 |
| COc1ccc(-c2nc3cc(Cl)ccc3n2[C@H]2CCCN3CCCC[C@H]23)cc1 | > 100 | > 100 | > 100 | 36 | > 100 | > 100 | > 100 | > 100 | > 100 | > 100 | > 100 | > 100 | > 100 | > 100 |
| COc1ccc(-c2nc3cc(Cl)ccc3n2[C@@H]2CCCN3CCCC[C@H]23)cc1 | > 100 | > 100 | > 100 | > 100 | > 100 | > 100 | > 100 | > 100 | > 100 | > 100 | > 100 | > 100 | > 100 | > 100 |
| FC(F)(F)c1ccc2c(c1)nc(-c1ccccc1)n2C[C@@H]1CCCN2CCCC[C@H]12 | 46 | > 100 | 35 | > 100 | 75 | > 100 | > 100 | 90 | > 100 | > 100 | > 100 | > 100 | > 100 | > 100 |
| Fc1cccc(F)c1-c1nc2cc(C(F)(F)F)ccc2n1C[C@@H]1CCCN2CCCC[C@H]12 | 57 | > 100 | 36 | > 100 | 18 | > 100 | > 100 | ≥ 100 | 60 | > 100 | > 100 | > 100 | > 100 | > 100 |
| COc1ccc(-c2nc3cc(C(F)(F)F)ccc3n2C[C@@H]2CCCN3CCCC[C@H]23)cc1 | 25 | > 100 | > 100 | > 100 | 65 | > 100 | 27 | 75 | > 100 | > 100 | > 100 | > 100 | > 100 | > 100 |
| CCCCn1c(-c2ccc(OC)cc2)nc2cc(C(F)(F)F)ccc21 | > 100 | > 100 | 22 | > 100 | 35 | > 100 | > 100 | 80 | 25 | > 100 | > 100 | > 100 | > 100 | > 100 |
| COCCn1c(-c2ccc(OC)cc2)nc2cc(C(F)(F)F)ccc21 | 80 | > 100 | > 100 | > 100 | > 100 | > 100 | > 100 | > 100 | > 100 | > 100 | > 100 | > 100 | > 100 | > 100 |
| CC(CC(=O)O)n1c(-c2ccccc2)nc2ccccc21 (configuration not stated) | > 100 | > 100 | > 100 | > 100 | > 100 | > 100 | > 100 | > 100 | > 100 | > 100 | > 100 | > 100 | > 100 | > 100 |
| FC(F)(F)c1ccc2[nH]c(C3CCCCO3)nc2c1 (configuration not stated) | 97 | > 100 | > 100 | > 100 | > 100 | > 100 | > 100 | > 100 | > 100 | > 100 | > 100 | – | – | – |
| Clc1ccc2[nH]c(C3CCCCO3)nc2c1 (configuration not stated) | > 100 | > 100 | > 100 | > 100 | > 100 | > 100 | > 100 | > 100 | 20 | > 100 | > 100 | – | – | – |
| COc1ccc(-c2nc3cc(C(F)(F)F)ccc3n2CCN(C)C)cc1 | > 100 | > 100 | > 100 | > 100 | > 100 | > 100 | > 100 | > 100 | > 100 | > 100 | > 100 | > 100 | > 100 | > 100 |
| Nc1nc2c(ncn2COCCO)c(=O)[nH]1 [ACYCLOVIR] | > 100 | – | > 100 | > 100 | > 100 | > 100 | > 100 | > 100 | > 100 | > 100 | 1.2 | > 100 | > 100 | > 100 |
| O=C1Nc2ccc(Cl)cc2[C@@](C#CC2CC2)(C(F)(F)F)O1 [EFAVIRENZ] | 38 | – | – | – | – | – | – | – | – | – | – | – | – | – |
